In the RNAGym collection of RNA variant scans (doi:10.1126/science.aae0568):
This sample holds only a part of the variants without activity.

B1: tRNA (parent)
chain: GUUCCGUUGGCGUAAUGGUAACGCGUCUCCCUCCUAAGGAGAAGACUGCGGGUUCGAGUCCCGUACGGAACG

Variants of: B1
Test: yeast fitness relative to wild type (ratio to wild type); higher = fitter; tRNA-Arg(CCU), competitive growth, 37 C, YPD
Procedure, shortened: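 Variants of the tRNA-Arg(CCU) gene, chemically synthesised with a 3% per-site mutation rate at 69 sites, were placed at the native genomic locus in Saccharomyces cerevisiae. The pooled strains were competed in YPD at 37°C for 24 hours in six parallel replicates. Gene amplicons from the start population and from each end population were read by 100-nucleotide paired-end sequencing. Darwinian fitness relative to wild type came from changes in genotype frequencies; genotypes needed ≥ 100 starting reads, and estimates < 0.5 were set to 0.5.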

Variant	yeast fitness
A20G C46A C61G	≤ 0.5
A20G C46A	0.925
A20G C46G	0.942
A20G C22U	0.751
A20G C27U A45C A57C	≤ 0.5
A20G C29A A70U	0.557
A20G A36C A45C G52A G67U	≤ 0.5
A20G C24U A65C	0.653
A20G C29U A57C	≤ 0.5
A20G C24U U32A C49U C55A	≤ 0.5
A20G C22U C31G	0.626
A20G A40C A42U A43C G48A C61A A69U	≤ 0.5
A20G C24U C33U	≤ 0.5
A20G C22G U47C	0.647
A20G C34G C62U	≤ 0.5
A20G C22G C27G C30U C31G G51C A65G	0.563
A20G A45G	0.992
A20G A45C	0.866
A20G A45U	1.04
A20G C27G A43U G63A G68C	≤ 0.5
A20G A43U C46U A57U	≤ 0.5
A20G A57U	0.649
A20G A57G	1
A20G A21U A36G A40C C55U	≤ 0.5

Variant	yeast fitness
A20G C31G C46G G50A	≤ 0.5
A20G C34U G38A A43G G68U	≤ 0.5
A20G C22G A45C C46G A57U	0.553
A20G A40U A45C A65U	≤ 0.5
A20G A40U G58C	0.77
A20G A65U A69U	0.857
A20G A65U A69C	≤ 0.5
A20G A43U A45C G67C	≤ 0.5
A20G C27U G58C	0.78
A20G C27A C46A	0.737
A20G C29U C55G A57C C61U	0.746
A20G A36G A45U	0.683
A20G C30G G56C C62U	≤ 0.5
A20G C31G	0.966
A20G C31U	0.995
A20G C31A	0.8
A20G A57U A65U G68C	≤ 0.5
A20G C34A A36G C66U	≤ 0.5
A20G A37U G48C	0.603
A20G C29A	0.705
A20G C29U	0.88
A20G C29G A40G C49G	≤ 0.5
A20G C49G U59A	0.556
A20G C24A C27A A42G A69C	0.56

Variant	yeast fitness
A20G C27U A57C	≤ 0.5
A20G A42C C66U	0.625
A20G C33A A57G	0.52
A20G A70U	1.06
A20G A70G	1.02
A20G A70C	0.994
A20G C34U A43C A57U G58A C62G	≤ 0.5
A20G C30A G48A U53G	0.505
A20G C29G C34A	≤ 0.5
A20G C31G C46G G50A G67C	≤ 0.5
A20G A45U G67C	0.613
A20G C24A C27A	0.52
A20G C24G C60A	≤ 0.5
A20G C27A U35C A36G A42U	≤ 0.5
A20G A42C C61U	0.573
A20G A40C A42U A43C G48A C55G	≤ 0.5
A20G C33U C49G G50C	≤ 0.5
A20G C30U C55U	≤ 0.5
A20G C30A C55A G68A	≤ 0.5
A20G C46U G50C C61A A70C	0.7
A20G C31U A36U	0.53
A20G C22A C34G C46U G63A	≤ 0.5
A20G C22A C24U	0.589
A20G C33A A36C U47A C66A	≤ 0.5

Variant	yeast fitness
A20G C33A G44A	0.535
A20G C29U G38A G48C C62G	≤ 0.5
A20G A40C A69G	0.625
A20G C22U C49U	0.682
A20G C31G C55G A70G	≤ 0.5
A20G C27G A43U G68C	0.582
A20G C22G G56A G67A	≤ 0.5
A20G A37G	0.718
A20G C46U A70G	0.794
A20G A43U C62U	0.86
A20G A45U G48A C55A	≤ 0.5
A20G C49U C66U	0.684
A20G C24G C60G C62U	0.562
A20G C46U A57C	0.514
A20G C49G	0.855
A20G C49U	0.922
A20G A37U C46A	≤ 0.5
A20G C34U G38A A43G	≤ 0.5
A20G C33G U53A	≤ 0.5
A20G A42U	0.982
A20G A42G U59C	0.634
A20G C24G	0.575
A20G C24A	0.56
A20G C27U C33G A43G A57G C61U C62U	≤ 0.5

Variant	yeast fitness
A20G A43G U47G U64G	≤ 0.5
A20G A65U	0.901
A20G A65C	1.06
A20G A37U C60A	0.626
A20G C27A	0.933
A20G C27U	1.1
A20G C27G	0.608
A20G A36U A42G G58A	≤ 0.5
A20G C24G G44C	0.784
A20G A36G A65G	0.846
A20G C34U A40U A42U U64A	≤ 0.5
A20G C22G C27G C30U C31G G51C G67A A69U	≤ 0.5
A20G A40G C66U	0.647
A20G A37C A40G	≤ 0.5
A20G C33A A37G C62A	≤ 0.5
A20G A57G C61U C62U A69G	≤ 0.5
A20G A43C C61U A70C	≤ 0.5
A20G C24U U26A C61G A65C	0.567
A20G A36U C61U	0.571
A20G C55A	0.585
A20G C55G	0.586
A20G A43U C61G	≤ 0.5
A20G C29U U47G C49U	≤ 0.5
A20G C29U A37G C66U	≤ 0.5

Variant	yeast fitness
A20G C29A G68A	0.613
A20G A69U	1.07
A20G A69G	1.04
A20G A69C	0.916
A20G C33U G39A A69C	≤ 0.5
A20G A40C C60G	≤ 0.5
A20G A40G A42G C55U	≤ 0.5
A20G C27G A40U	≤ 0.5
A20G C24U C33U A43C	≤ 0.5
A20G C33U A40G C62G A70U	≤ 0.5
A20G A36U A57C	≤ 0.5
A20G A37G G44A	0.658
A20G C30G	0.593
A20G C30A	1
A20G C30U	0.871
A20G A36C	0.596
A20G C49U A69U	0.779
A20G A42C U64G	≤ 0.5
A20G C27G G52A	0.551
A20G C49U C66U A70C	≤ 0.5
A20G C31G U64C	0.694
A20G A36U G63C U64C	0.666
A20G A21U C31U A45C C49U A65C	≤ 0.5
A20G C27A G48A	0.762

Variant	yeast fitness
A20G A40U U64A	≤ 0.5
A20G C29U C34U G50A C55G	≤ 0.5
A20G A21U	0.782
A20G C27G G48A	≤ 0.5
A20G C60A A70C	0.556
A20G C22U C31G C66U	≤ 0.5
A20G C33A A43U G44A A69C	≤ 0.5
A20G A37G U59A A70C	≤ 0.5
A20G C29G A37G G67C	≤ 0.5
A20G C33G C49A U54G A65G	≤ 0.5
A20G C22A G23C	≤ 0.5
A20G A45G C49U	0.687
A20G C31U A65U	0.695
A20G C22G C49G	0.568
A20G C34A U47A C61G	≤ 0.5
A20G C24A C29G A37U G39A	≤ 0.5
A20G A36C G56C C61U	≤ 0.5
A20G A40U G51C	≤ 0.5
A20G C22G U47C U53G	≤ 0.5
A20G C22G C27G C30U C31G G51C U54C A65G	≤ 0.5
A20G C27A C46G U53A C60G G67C	≤ 0.5
A20G A40G C49U G58A	≤ 0.5
A20G C33A G44A C61U	0.553
